The structures appear in SMILES notation. Hit rate of the full screen: of about 27,000 compounds, about 250 (0.93%) were called active.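 Rule for the calls: active = mutant luminescence inhibited past about 50% while wild type luminescence and mutant growth stay under set limits (limit read from the data); inconclusive = mutant versus wild type luminescence inhibition gap past a set limit; inactive = the rest.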 Shown is part of a subset that was picked to be rich in actives.

The assay is described as follows: GCN4-lacZ reporter reduction in eIF2B-epsilon mutant yeast, primary screen, S. cerevisiae, eIF2B-epsilon R284H, Beta-Glo luminescence (AID 688). Conditions: growth inhibition: measured here: mutant yeast growth, toxicity, concentration not given here; inhibition: stronger effect = higher value, screened at 25 µM (by protocol). Put shortly: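 Material – yeast eIF2B-epsilon R284H mutant carrying GCN4–beta-galactosidase fusion · Medium – YPD yeast growth medium · Compound – one concentration, 25 µM, 0.25% DMSO · Times – 16 h at 30 °C exposure · Signal – Beta-Glo luminescence plus absorbance at 595 nm · Read-out – % inhibition of reporter signal and growth versus controls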
Consider `CCn1nnc(NC(=O)c2cc(Cl)c(OC)c(Cl)c2)n1`, for which the growth inhibition was 18.5% and the inhibition is 17.4% (inactive).

Consider `COCCOCCn1cnc2ccccc21`, for which the growth inhibition is 6.67% and the inhibition was 18.1% (inactive).

Consider `O=C(NC(C(=O)NCCN1CCOCC1)C12CC3CC(CC(C3)C1)C2)C1CCCCC1` (centres undefined), for which the growth inhibition was 28.1% and the inhibition was 15.3% (inactive). For `O=C(c1cc2sccc2n1Cc1ccc(F)cc1)N1CCc2ccccc21`, in that order: 13.5% and 26.8% (inactive).

With `CCOC(=O)c1[nH]c2ccc(OC)cc2c1NC(=O)N1CCOCC1`, the inhibition was -48.6% (inactive).

Take `O=C(Nc1nncs1)c1cccc(S(=O)(=O)N2CCCCC2)c1`: the growth inhibition was determined as -27.3% and the inhibition was -2.85% (inactive).

In the case of `COCc1[nH][nH]c(=O)c1C=Nc1ccc(F)cc1F`, the growth inhibition turned out to be 18.9% and the inhibition is 24.1% (inactive). For `CC(=O)NC1=NN(C(C)=O)C(C)(c2ccc(Cl)s2)S1` (centres undefined), in that order: 6.67% and 44.3% (inactive). For `N=c1c2c3c(sc2ncn1CCCN1CCOCC1)CCCCC3`, in that order: 3.7% and 23% (inactive).

Turning to `O=C(NCc1ccccn1)c1cc(-c2ccccc2Cl)on1`, the growth inhibition was 9.09% and the inhibition was 8.32% (inactive). For `CC(=O)Nc1ccc(NC(=O)CSCc2cnn(-c3ccccc3)c2-n2cccc2)cc1`, in that order: -16.7% and 13.1% (inactive). For the molecule `Cc1ccc(-n2c(SCC(=O)Nc3ccc4c(c3)OCO4)nnc2-c2ccoc2C)cc1`, the inhibition is -19.2% (inactive).

In the case of `C=CCn1c(SCCOc2ccc(OC)cc2)nnc1C(NC(=O)c1ccc(OC)cc1)C(C)C` (centres undefined), the growth inhibition turned out to be -10% and the inhibition is 21.4% (inactive). In the case of `C=CCNC(=O)c1cc2nc(C3CC3)cc(C(F)F)n2n1`, the inhibition was 12.7% (inactive).

Regarding `O=C(O)CSc1nccn1-c1cccc(Cl)c1`, the growth inhibition amounted to -14.3% and the inhibition was -8.74% (inactive). For `Cc1nn(C)cc1CNC(=O)Nc1ccc(Cl)cc1`, in that order: -18.2% and -9.58% (inactive).

As for `CCOCN(C(=O)Cn1c(C(C)O)nc2ccccc21)c1c(C)cccc1CC` (centres undefined), the growth inhibition worked out at -7.69% and the inhibition was 20.1% (inactive). For `CC(C)C(NC(=O)c1ccc(Cl)cc1)C(=O)O` (centres undefined), in that order: 16.2% and 27.4% (inactive). Consider `CNC(=S)N1N=C(c2ccccc2)CC1c1ccc(Br)cc1` (centres undefined), for which the growth inhibition came out at -12.5% and the inhibition was 17.7% (inactive).

As to `CCCSC1=C(C#N)C(c2ccccc2C)C(C(=O)OC)C(=O)N1` (centres undefined), the growth inhibition is 12% and the inhibition was -22.6% (inactive). For `O=C(Cc1ccccc1)Nc1c(C(=O)N2CCCCCC2)cnn1-c1ccccc1`, in that order: 8.33% and -14.8% (inactive). On to `Cc1ccc(S(=O)(=O)c2nc(NCCCn3ccnc3)sc2Cl)cc1`, for which the growth inhibition was 15.9% and the inhibition was 26% (inactive). For `Cc1cc(=O)oc(C)c1C(=O)Nc1cnc2ccccc2c1`, in that order: -3.7% and 17.1% (inactive).

For `CC(=O)NC(C)(C)C1CC=C(C)/C(=N\O)C1` (centres undefined), the growth inhibition was -23.8% and the inhibition was -13.5% (inactive).

`CCCNC(=O)N1CCN(C(=O)NCCC)CC1`: the growth inhibition was 5.13% and the inhibition is 3.89% (inactive). Consider `Oc1ccc2ccc3cccc[n+]3c2c1`, for which the growth inhibition is -4.35% and the inhibition is 53.1% (active). For `Cc1ccc(S(=O)(=O)c2c(COC(=O)c3cccc(Cl)c3)c(-c3ccccc3)nn2C)cc1`, in that order: 12.1% and 35.8% (inactive). For `Cc1cc(C)n(-c2cc(Oc3ccccc3)ncn2)n1`, in that order: -5.56% and 0% (inactive). On to `COC(=O)C1=C(C)NC(=O)NC1/C=C/c1ccccc1` (centres undefined), for which the growth inhibition came out at -4.55% and the inhibition is 22.3% (inactive).

With `CCCCCCNCCn1cnc2c(N)ncnc21`, the inhibition was 37.2% (inactive). Turning to `O=C1c2ccncc2C(=O)N1C1CCCCC1`, the growth inhibition was found to be 8.93% and the inhibition was 68.7% (active). For the molecule `O=C(c1ccc2c(c1)OCO2)N1CCN(C(=O)c2ccco2)CC1`, the growth inhibition is 16.7% and the inhibition was 35.7% (inactive). For `COCCNC(=O)COc1ccccc1C`, in that order: 6.67% and 9.39% (inactive).

As for `CC(C)(C)NC(=O)c1cc(NC(=O)c2ccco2)cc(NC(=O)c2ccco2)c1`, the inhibition is 11.3% (inactive).

Turning to `CN(C(=O)COc1ccccc1)c1nnc(-c2ccncc2)s1`, the inhibition was 10.2% (inactive). Take `Cn1c(Cc2cccc3ccccc23)nnc1SCC(=O)N1CCN(c2cccc(Cl)c2)CC1`: the growth inhibition amounted to 2.78% and the inhibition was 15.8% (inactive).

Turning to `Cc1c(Nc2nc3ccccc3nc2NS(=O)(=O)c2cccs2)c(=O)n(-c2ccccc2)n1C`, the growth inhibition was 5% and the inhibition was -33.1% (inactive). In the case of `C[C@H](NC(=O)OC(C)(C)C)c1nnc(SCC(N)=O)o1`, the growth inhibition was 7.41% and the inhibition was 12.5% (inactive).

For the molecule `CS(=O)(=O)c1ccc2nc(NC(=O)C3C4C=CC(C4)C3C(=O)O)sc2c1` (centres undefined), the growth inhibition is -6.9% and the inhibition is 55.1% (active). For `C/C(=N\NS(=O)(=O)c1ccc(Br)cc1)c1cccs1`, in that order: 2.78% and 11% (inactive). For `O=C(CSc1nnc(-c2cnccn2)n1Cc1ccco1)c1ccc(Cl)c(Cl)c1`, in that order: -22.6% and 4.49% (inactive). As for `c1ccc(-n2ncc3c2ncn2c(C4CCCCC4)nnc32)cc1`, the inhibition is 16.1% (inactive). On the same count and under the same terms, with `CCCCOc1ccc(NC(=O)CSCC(=O)OCC)cc1` the figure was 25% (inactive). For the molecule `CCOc1ccccc1N=C1NC(=O)CS1`, the inhibition is -14.3% (inactive).

For `O=C(CS(=O)(=O)Cc1ccccc1)Nc1cccnc1`, the inhibition was 11.1% (inactive).

On to `CC(C)(C)c1ccc(C(=O)NCC(=O)OCN2C(=O)c3ccccc3C2=O)cc1`, for which the growth inhibition was determined as -3.45% and the inhibition is 13.3% (inactive). As to `COCC(=O)Nc1ccc(Br)cc1`, the growth inhibition is -9.52% and the inhibition is -24.5% (inactive). For `O=c1c2ccccc2oc2nc3n(c(=O)c12)CCCS3`, in that order: 4% and 24.9% (inactive). For `CCOC(=O)CSc1nccc(N(C)C)c1C#N`, in that order: 12% and 24.8% (inactive). For `CCOC(=O)c1sc(C)c2c1NC(C)(c1cccc3ccccc13)NC2=O` (centres undefined), in that order: 2.7% and -8.97% (inactive). As to `CCn1nccc1C(=O)Nc1ccc(Cl)c(Cl)c1`, the growth inhibition was -8.33% and the inhibition was 37.2% (inactive). As to `CCOC(=O)CSc1nnc(CNC(=O)Cc2ccccc2)n1-c1ccccc1OC`, the growth inhibition came out at -1.72% and the inhibition is 36.1% (inactive). For `Cc1ccc(C(=O)Nc2ccccc2C(=O)NC2CCCCC2)cc1S(=O)(=O)N1CCOCC1`, in that order: -23.3% and 29% (inactive).

For `CC(C)n1c(-c2cccs2)nc2ccccc21`, the growth inhibition is 14.7% and the inhibition is 15% (inactive). On to `c1ccc(CCc2nc(-c3ccncc3)no2)cc1`, for which the growth inhibition was 15.2% and the inhibition was 50.4% (active).

For the molecule `Cc1ccc(N2C(=O)CC(Sc3ncn[nH]3)C2=O)cc1` (centres undefined), the growth inhibition worked out at 23.8% and the inhibition is -7.91% (inactive). Regarding `Cc1cc(N2CCN(S(=O)(=O)c3ccc(C)c(C)c3)CC2)c2ccccc2n1`, the growth inhibition is 3.23% and the inhibition was 10.4% (inactive).
